ChEMBL document CHEMBL3871269, “Conjugates of podophyllotoxin and norcantharidin as dual inhibitors of topoisomeraseⅡ and protein phosphatase 2A” (Eur J Med Chem, 2016)

Experiment: Cytotoxicity against human A549 cells measured after 48 hrs by MTT assay
Assay type: functional, cell-based
Conditions: A549, 48 h
Summary of the method: (§1)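 MTT growth assay; cells seeded at 5×10³/well in RPMI1640 with 10% heat-inactivated FBS, attached 4–6 h, then exposed to five concentrations (0.01–100 μM, compounds dissolved in saline) for 48 h at 37 °C, 5% CO₂. MTT added for 4 h, formazan dissolved in DMSO, absorbance read at 490 nm. IC50 taken from log plot of percent of control versus concentration; means ± SD of triplicate experiments.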

Compound	IC50
COc1cc([C@@H]2c3cc4c(cc3[C@@H](NC(=O)[C@H](C)N3C(=O)C5C6CCC(O6)C5C3=O)[C@H]3COC(=O)[C@H]23)OCO4)cc(OC)c1O (some centres not stated)	44.5 µM
COc1cc([C@@H]2c3cc4c(cc3[C@@H](NC(=O)CCN3C(=O)C5C6CCC(O6)C5C3=O)[C@H]3COC(=O)[C@H]23)OCO4)cc(OC)c1O (some centres not stated)	6.21 µM
CC[C@H](C)[C@@H](C(=O)N[C@@H]1c2cc3c(cc2[C@@H](c2cc(OC)c(O)c(OC)c2)[C@H]2C(=O)OC[C@@H]21)OCO3)N1C(=O)C2C3CCC(O3)C2C1=O (some centres not stated)	10.1 µM
COc1cc([C@@H]2c3cc4c(cc3[C@@H](NC(=O)c3ccc(N5C(=O)C6C7CCC(O7)C6C5=O)cc3)[C@H]3COC(=O)[C@H]23)OCO4)cc(OC)c1O (some centres not stated)	3.42 µM
COc1cc([C@@H]2c3cc4c(cc3[C@@H](NC(=O)CN3C(=O)C5C6CCC(O6)C5C3=O)[C@H]3COC(=O)[C@H]23)OCO4)cc(OC)c1O (some centres not stated)	5.47 µM
COc1cc([C@@H]2c3cc4c(cc3[C@@H](NC(=O)[C@H](Cc3ccccc3)N3C(=O)C5C6CCC(O6)C5C3=O)[C@H]3COC(=O)[C@H]23)OCO4)cc(OC)c1O (some centres not stated)	14.1 µM

Experiment: Cytotoxicity against human HepG2 cells measured after 48 hrs by MTT assay
Assay type: functional, cell-based
Conditions: HepG2, 48 h
Summary of the method: as §1

Compound	IC50
COc1cc([C@@H]2c3cc4c(cc3[C@@H](NC(=O)[C@H](C)N3C(=O)C5C6CCC(O6)C5C3=O)[C@H]3COC(=O)[C@H]23)OCO4)cc(OC)c1O (some centres not stated)	13.7 µM
COc1cc([C@@H]2c3cc4c(cc3[C@@H](NC(=O)CCN3C(=O)C5C6CCC(O6)C5C3=O)[C@H]3COC(=O)[C@H]23)OCO4)cc(OC)c1O (some centres not stated)	8.42 µM
CC[C@H](C)[C@@H](C(=O)N[C@@H]1c2cc3c(cc2[C@@H](c2cc(OC)c(O)c(OC)c2)[C@H]2C(=O)OC[C@@H]21)OCO3)N1C(=O)C2C3CCC(O3)C2C1=O (some centres not stated)	3.21 µM
COc1cc([C@@H]2c3cc4c(cc3[C@@H](NC(=O)c3ccc(N5C(=O)C6C7CCC(O7)C6C5=O)cc3)[C@H]3COC(=O)[C@H]23)OCO4)cc(OC)c1O (some centres not stated)	0.1 µM
COc1cc([C@@H]2c3cc4c(cc3[C@@H](NC(=O)CN3C(=O)C5C6CCC(O6)C5C3=O)[C@H]3COC(=O)[C@H]23)OCO4)cc(OC)c1O (some centres not stated)	0.14 µM
COc1cc([C@@H]2c3cc4c(cc3[C@@H](NC(=O)[C@H](Cc3ccccc3)N3C(=O)C5C6CCC(O6)C5C3=O)[C@H]3COC(=O)[C@H]23)OCO4)cc(OC)c1O (some centres not stated)	5.53 µM

Experiment: Cytotoxicity against human HeLa cells measured after 48 hrs by MTT assay
Assay type: functional, cell-based
Conditions: not given
Summary of the method: as §1

Compound	IC50
COc1cc([C@@H]2c3cc4c(cc3[C@@H](NC(=O)[C@H](C)N3C(=O)C5C6CCC(O6)C5C3=O)[C@H]3COC(=O)[C@H]23)OCO4)cc(OC)c1O (some centres not stated)	15.1 µM
COc1cc([C@@H]2c3cc4c(cc3[C@@H](NC(=O)CCN3C(=O)C5C6CCC(O6)C5C3=O)[C@H]3COC(=O)[C@H]23)OCO4)cc(OC)c1O (some centres not stated)	10.8 µM
CC[C@H](C)[C@@H](C(=O)N[C@@H]1c2cc3c(cc2[C@@H](c2cc(OC)c(O)c(OC)c2)[C@H]2C(=O)OC[C@@H]21)OCO3)N1C(=O)C2C3CCC(O3)C2C1=O (some centres not stated)	2.52 µM
COc1cc([C@@H]2c3cc4c(cc3[C@@H](NC(=O)c3ccc(N5C(=O)C6C7CCC(O7)C6C5=O)cc3)[C@H]3COC(=O)[C@H]23)OCO4)cc(OC)c1O (some centres not stated)	2.61 µM
COc1cc([C@@H]2c3cc4c(cc3[C@@H](NC(=O)CN3C(=O)C5C6CCC(O6)C5C3=O)[C@H]3COC(=O)[C@H]23)OCO4)cc(OC)c1O (some centres not stated)	1.65 µM
COc1cc([C@@H]2c3cc4c(cc3[C@@H](NC(=O)[C@H](Cc3ccccc3)N3C(=O)C5C6CCC(O6)C5C3=O)[C@H]3COC(=O)[C@H]23)OCO4)cc(OC)c1O (some centres not stated)	16 µM

Experiment: Cytotoxicity against human HCT8 cells measured after 48 hrs by MTT assay
Assay type: functional, cell-based
Conditions: HCT-8, 48 h
Summary of the method: as §1

Compound	IC50
COc1cc([C@@H]2c3cc4c(cc3[C@@H](NC(=O)[C@H](C)N3C(=O)C5C6CCC(O6)C5C3=O)[C@H]3COC(=O)[C@H]23)OCO4)cc(OC)c1O (some centres not stated)	16.9 µM
COc1cc([C@@H]2c3cc4c(cc3[C@@H](NC(=O)CCN3C(=O)C5C6CCC(O6)C5C3=O)[C@H]3COC(=O)[C@H]23)OCO4)cc(OC)c1O (some centres not stated)	17.2 µM
CC[C@H](C)[C@@H](C(=O)N[C@@H]1c2cc3c(cc2[C@@H](c2cc(OC)c(O)c(OC)c2)[C@H]2C(=O)OC[C@@H]21)OCO3)N1C(=O)C2C3CCC(O3)C2C1=O (some centres not stated)	23.6 µM
COc1cc([C@@H]2c3cc4c(cc3[C@@H](NC(=O)c3ccc(N5C(=O)C6C7CCC(O7)C6C5=O)cc3)[C@H]3COC(=O)[C@H]23)OCO4)cc(OC)c1O (some centres not stated)	3.12 µM
COc1cc([C@@H]2c3cc4c(cc3[C@@H](NC(=O)CN3C(=O)C5C6CCC(O6)C5C3=O)[C@H]3COC(=O)[C@H]23)OCO4)cc(OC)c1O (some centres not stated)	17.1 µM
COc1cc([C@@H]2c3cc4c(cc3[C@@H](NC(=O)[C@H](Cc3ccccc3)N3C(=O)C5C6CCC(O6)C5C3=O)[C@H]3COC(=O)[C@H]23)OCO4)cc(OC)c1O (some centres not stated)	11.6 µM

Experiment: Cytotoxicity against human WI38 cells measured after 48 hrs by MTT assay
Assay type: toxicity, cell-based, WI-38
Conditions: not given
Summary of the method: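 MTT growth inhibition in WI-38 lung fibroblasts. Cells seeded at 5×10³/well in RPMI1640 with 10% heat-inactivated FBS, attached 4–6 h, then exposed 48 h at 37 °C, 5% CO₂ to five concentrations (0.01–100 μM, saline-dissolved). MTT 4 h, DMSO solubilisation, A490. IC50 from log plot of percent control vs concentration; triplicate, mean ± SD.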

Compound	IC50 at 48 h
COc1cc([C@@H]2c3cc4c(cc3[C@@H](NC(=O)[C@H](C)N3C(=O)C5C6CCC(O6)C5C3=O)[C@H]3COC(=O)[C@H]23)OCO4)cc(OC)c1O (some centres not stated)	35.6 µM
COc1cc([C@@H]2c3cc4c(cc3[C@@H](NC(=O)CCN3C(=O)C5C6CCC(O6)C5C3=O)[C@H]3COC(=O)[C@H]23)OCO4)cc(OC)c1O (some centres not stated)	> 100 µM
CC[C@H](C)[C@@H](C(=O)N[C@@H]1c2cc3c(cc2[C@@H](c2cc(OC)c(O)c(OC)c2)[C@H]2C(=O)OC[C@@H]21)OCO3)N1C(=O)C2C3CCC(O3)C2C1=O (some centres not stated)	65.2 µM
COc1cc([C@@H]2c3cc4c(cc3[C@@H](NC(=O)c3ccc(N5C(=O)C6C7CCC(O7)C6C5=O)cc3)[C@H]3COC(=O)[C@H]23)OCO4)cc(OC)c1O (some centres not stated)	46.5 µM
COc1cc([C@@H]2c3cc4c(cc3[C@@H](NC(=O)CN3C(=O)C5C6CCC(O6)C5C3=O)[C@H]3COC(=O)[C@H]23)OCO4)cc(OC)c1O (some centres not stated)	33.5 µM
COc1cc([C@@H]2c3cc4c(cc3[C@@H](NC(=O)[C@H](Cc3ccccc3)N3C(=O)C5C6CCC(O6)C5C3=O)[C@H]3COC(=O)[C@H]23)OCO4)cc(OC)c1O (some centres not stated)	29.6 µM

Experiment: Octanol-water partition coefficient, log P of the compound
Assay type: physicochemical
Conditions: read-out: logP
Summary of the method: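 Partition coefficient P = compound concentration in 1-octanol / compound concentration in water.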

Compound	logP
COc1cc([C@@H]2c3cc4c(cc3[C@@H](NC(=O)[C@H](C)N3C(=O)C5C6CCC(O6)C5C3=O)[C@H]3COC(=O)[C@H]23)OCO4)cc(OC)c1O (some centres not stated)	0.62
COc1cc([C@@H]2c3cc4c(cc3[C@@H](NC(=O)CCN3C(=O)C5C6CCC(O6)C5C3=O)[C@H]3COC(=O)[C@H]23)OCO4)cc(OC)c1O (some centres not stated)	0.41
CC[C@H](C)[C@@H](C(=O)N[C@@H]1c2cc3c(cc2[C@@H](c2cc(OC)c(O)c(OC)c2)[C@H]2C(=O)OC[C@@H]21)OCO3)N1C(=O)C2C3CCC(O3)C2C1=O (some centres not stated)	1.91
COc1cc([C@@H]2c3cc4c(cc3[C@@H](NC(=O)c3ccc(N5C(=O)C6C7CCC(O7)C6C5=O)cc3)[C@H]3COC(=O)[C@H]23)OCO4)cc(OC)c1O (some centres not stated)	2.06
COc1cc([C@@H]2c3cc4c(cc3[C@@H](NC(=O)CN3C(=O)C5C6CCC(O6)C5C3=O)[C@H]3COC(=O)[C@H]23)OCO4)cc(OC)c1O (some centres not stated)	0.13
COc1cc([C@@H]2c3cc4c(cc3[C@@H](NC(=O)[C@H](Cc3ccccc3)N3C(=O)C5C6CCC(O6)C5C3=O)[C@H]3COC(=O)[C@H]23)OCO4)cc(OC)c1O (some centres not stated)	2.27

Experiment: Inhibition of human RBC PP2A assessed as reduction in free phosphate ion release using Lys-Arg-pThr-Ile-Arg as substrate preincubated for 10 mins followed by substrate addition measured after 60 mins by malachite green method
Conditions: not given
Summary of the method: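 Purified PP2A (0.6 mU/well) preincubated with inhibitor 10 min at 37 °C. Reaction started with 200 μM Lys-Arg-pThr-Ile-Arg in 50 mM Tris-HCl pH 7.0, 100 μM CaCl₂; 60 min at room temperature. Released phosphate read by malachite green at 650 nm after 10 min; enzyme-plus-buffer blanks. IC50 from dose–response; mean of three independent experiments in duplicate.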

Compound	IC50
COc1cc([C@@H]2c3cc4c(cc3[C@@H](NC(=O)[C@H](C)N3C(=O)C5C6CCC(O6)C5C3=O)[C@H]3COC(=O)[C@H]23)OCO4)cc(OC)c1O (some centres not stated)	> 100 µM
COc1cc([C@@H]2c3cc4c(cc3[C@@H](NC(=O)CCN3C(=O)C5C6CCC(O6)C5C3=O)[C@H]3COC(=O)[C@H]23)OCO4)cc(OC)c1O (some centres not stated)	9.52 µM
CC[C@H](C)[C@@H](C(=O)N[C@@H]1c2cc3c(cc2[C@@H](c2cc(OC)c(O)c(OC)c2)[C@H]2C(=O)OC[C@@H]21)OCO3)N1C(=O)C2C3CCC(O3)C2C1=O (some centres not stated)	75.7 µM
COc1cc([C@@H]2c3cc4c(cc3[C@@H](NC(=O)c3ccc(N5C(=O)C6C7CCC(O7)C6C5=O)cc3)[C@H]3COC(=O)[C@H]23)OCO4)cc(OC)c1O (some centres not stated)	3.63 µM
COc1cc([C@@H]2c3cc4c(cc3[C@@H](NC(=O)CN3C(=O)C5C6CCC(O6)C5C3=O)[C@H]3COC(=O)[C@H]23)OCO4)cc(OC)c1O (some centres not stated)	0.68 µM
COc1cc([C@@H]2c3cc4c(cc3[C@@H](NC(=O)[C@H](Cc3ccccc3)N3C(=O)C5C6CCC(O6)C5C3=O)[C@H]3COC(=O)[C@H]23)OCO4)cc(OC)c1O (some centres not stated)	> 100 µM
